One assay deals with Focal adhesion kinase 1 (Homo sapiens, UniProt Q05397). The assay is described as follows: Inhibition of FAK (unknown origin). Put shortly:
(§1)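 Biochemical (cell-free) assay within a panel of 24 protein kinases. Results reported as IC50 values. Procedure as described in earlier work.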

The target in another assay is Insulin receptor (Homo sapiens, UniProt P06213). The assay is described as follows: Inhibition of INSR (unknown origin). A digest of the protocol:
as §1

Assay [1] concerns the target T1, Receptor-type tyrosine-protein kinase FLT3 (Homo sapiens, UniProt P36888).
T1 sequence (P36888 whole entry): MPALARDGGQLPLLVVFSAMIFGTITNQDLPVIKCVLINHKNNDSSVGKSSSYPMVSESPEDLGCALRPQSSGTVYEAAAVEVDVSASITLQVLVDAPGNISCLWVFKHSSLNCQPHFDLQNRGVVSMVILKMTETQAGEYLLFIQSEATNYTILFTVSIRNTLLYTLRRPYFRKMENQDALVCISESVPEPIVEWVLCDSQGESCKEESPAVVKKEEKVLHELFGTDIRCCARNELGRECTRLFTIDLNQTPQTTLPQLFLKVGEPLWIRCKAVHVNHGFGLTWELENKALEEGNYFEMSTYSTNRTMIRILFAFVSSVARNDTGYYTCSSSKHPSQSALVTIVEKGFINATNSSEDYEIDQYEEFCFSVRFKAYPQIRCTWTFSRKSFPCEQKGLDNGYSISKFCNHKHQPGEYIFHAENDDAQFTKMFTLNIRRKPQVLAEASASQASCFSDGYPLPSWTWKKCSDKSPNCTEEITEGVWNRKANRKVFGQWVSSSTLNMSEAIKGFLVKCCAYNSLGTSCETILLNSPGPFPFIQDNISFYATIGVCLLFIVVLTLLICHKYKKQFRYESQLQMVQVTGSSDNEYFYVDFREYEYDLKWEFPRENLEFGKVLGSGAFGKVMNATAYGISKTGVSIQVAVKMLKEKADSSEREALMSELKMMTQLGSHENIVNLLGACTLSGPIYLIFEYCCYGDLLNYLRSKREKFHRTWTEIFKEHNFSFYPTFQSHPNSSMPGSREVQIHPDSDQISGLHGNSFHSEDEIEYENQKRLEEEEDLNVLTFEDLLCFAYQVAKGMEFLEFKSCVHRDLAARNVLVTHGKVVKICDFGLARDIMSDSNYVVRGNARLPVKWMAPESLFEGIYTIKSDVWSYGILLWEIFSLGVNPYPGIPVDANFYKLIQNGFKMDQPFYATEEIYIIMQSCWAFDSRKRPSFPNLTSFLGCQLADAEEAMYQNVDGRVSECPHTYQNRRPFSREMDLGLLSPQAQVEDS
The experiment in a line: Inhibition of FLT3 (unknown origin). A digest of the protocol:
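Biochemical (cell-free) assay using a panel of 24 protein kinases. The read-out was the IC50.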

The target of assay [2] is Receptor tyrosine-protein kinase erbB-2 (Homo sapiens, UniProt P04626). The experiment in a line: Inhibition of ERBB2 (unknown origin). Put shortly: as §1
Sequence of Receptor tyrosine-protein kinase erbB-2 (P04626 whole entry): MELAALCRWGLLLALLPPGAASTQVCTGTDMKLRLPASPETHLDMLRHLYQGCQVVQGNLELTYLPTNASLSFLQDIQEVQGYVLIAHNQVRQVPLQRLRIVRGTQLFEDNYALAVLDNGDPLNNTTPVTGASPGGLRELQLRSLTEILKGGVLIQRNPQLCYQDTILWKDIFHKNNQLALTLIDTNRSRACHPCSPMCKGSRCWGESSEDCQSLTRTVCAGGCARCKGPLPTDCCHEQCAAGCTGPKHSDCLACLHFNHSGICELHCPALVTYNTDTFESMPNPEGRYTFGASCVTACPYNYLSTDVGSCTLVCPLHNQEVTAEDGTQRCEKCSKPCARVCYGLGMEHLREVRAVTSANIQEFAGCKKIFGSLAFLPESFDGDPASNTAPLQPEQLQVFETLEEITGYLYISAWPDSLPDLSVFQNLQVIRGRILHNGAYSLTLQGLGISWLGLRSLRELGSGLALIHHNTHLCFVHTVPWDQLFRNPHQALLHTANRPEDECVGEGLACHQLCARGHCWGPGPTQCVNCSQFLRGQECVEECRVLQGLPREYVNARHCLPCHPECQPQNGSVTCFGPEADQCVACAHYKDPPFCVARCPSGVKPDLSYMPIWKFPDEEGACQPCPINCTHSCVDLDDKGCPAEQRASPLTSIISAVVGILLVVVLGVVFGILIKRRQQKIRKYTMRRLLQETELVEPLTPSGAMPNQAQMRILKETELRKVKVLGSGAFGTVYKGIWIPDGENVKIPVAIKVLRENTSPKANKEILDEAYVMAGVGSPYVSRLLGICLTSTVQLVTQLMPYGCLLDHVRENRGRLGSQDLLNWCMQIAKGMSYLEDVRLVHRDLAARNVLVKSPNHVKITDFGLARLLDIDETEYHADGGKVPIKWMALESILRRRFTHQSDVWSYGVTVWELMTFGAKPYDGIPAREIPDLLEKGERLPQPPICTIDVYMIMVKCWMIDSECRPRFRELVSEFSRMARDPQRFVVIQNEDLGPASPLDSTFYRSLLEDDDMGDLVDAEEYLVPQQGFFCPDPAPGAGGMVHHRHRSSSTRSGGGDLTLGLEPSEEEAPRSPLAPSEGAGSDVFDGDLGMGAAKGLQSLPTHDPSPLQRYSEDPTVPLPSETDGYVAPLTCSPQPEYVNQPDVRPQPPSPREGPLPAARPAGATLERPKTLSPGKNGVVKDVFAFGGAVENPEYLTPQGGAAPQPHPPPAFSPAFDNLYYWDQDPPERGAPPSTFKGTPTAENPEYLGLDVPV
In assay [3] the target is Cyclin-dependent kinase 4/cyclin D1 (Homo sapiens, UniProt P11802). The assay is described as follows: Inhibition of CDK4/cyclin-D1 (unknown origin). Format: protein-complex assay. Put shortly:
as §1

The target of the next assay is Aurora kinase B (Homo sapiens, UniProt Q96GD4). The experiment in a line: Inhibition of aurora-B (unknown origin). A digest of the protocol:
as §1

The target in another assay is T2, Aurora kinase A (Homo sapiens, UniProt O14965).
T2 sequence (O14965 whole entry): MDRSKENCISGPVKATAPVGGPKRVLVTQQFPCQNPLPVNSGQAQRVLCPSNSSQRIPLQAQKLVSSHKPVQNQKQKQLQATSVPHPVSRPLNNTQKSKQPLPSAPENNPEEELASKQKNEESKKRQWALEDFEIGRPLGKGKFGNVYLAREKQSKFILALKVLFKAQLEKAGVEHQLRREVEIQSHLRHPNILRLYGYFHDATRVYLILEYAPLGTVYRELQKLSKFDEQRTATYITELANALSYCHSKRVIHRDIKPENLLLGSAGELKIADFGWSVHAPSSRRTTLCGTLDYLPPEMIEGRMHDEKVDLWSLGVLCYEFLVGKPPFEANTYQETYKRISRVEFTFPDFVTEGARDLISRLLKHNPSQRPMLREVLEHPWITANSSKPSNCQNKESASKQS
The experiment in a line: Inhibition of aurora-A (unknown origin). Put shortly:
as §1

Assay [4] deals with Vascular endothelial growth factor receptor 2 (Homo sapiens, UniProt P35968). The experiment in a line: Inhibition of VEGFR2 (unknown origin). A digest of the protocol: as §1
Sequence of Vascular endothelial growth factor receptor 2 (P35968 whole entry): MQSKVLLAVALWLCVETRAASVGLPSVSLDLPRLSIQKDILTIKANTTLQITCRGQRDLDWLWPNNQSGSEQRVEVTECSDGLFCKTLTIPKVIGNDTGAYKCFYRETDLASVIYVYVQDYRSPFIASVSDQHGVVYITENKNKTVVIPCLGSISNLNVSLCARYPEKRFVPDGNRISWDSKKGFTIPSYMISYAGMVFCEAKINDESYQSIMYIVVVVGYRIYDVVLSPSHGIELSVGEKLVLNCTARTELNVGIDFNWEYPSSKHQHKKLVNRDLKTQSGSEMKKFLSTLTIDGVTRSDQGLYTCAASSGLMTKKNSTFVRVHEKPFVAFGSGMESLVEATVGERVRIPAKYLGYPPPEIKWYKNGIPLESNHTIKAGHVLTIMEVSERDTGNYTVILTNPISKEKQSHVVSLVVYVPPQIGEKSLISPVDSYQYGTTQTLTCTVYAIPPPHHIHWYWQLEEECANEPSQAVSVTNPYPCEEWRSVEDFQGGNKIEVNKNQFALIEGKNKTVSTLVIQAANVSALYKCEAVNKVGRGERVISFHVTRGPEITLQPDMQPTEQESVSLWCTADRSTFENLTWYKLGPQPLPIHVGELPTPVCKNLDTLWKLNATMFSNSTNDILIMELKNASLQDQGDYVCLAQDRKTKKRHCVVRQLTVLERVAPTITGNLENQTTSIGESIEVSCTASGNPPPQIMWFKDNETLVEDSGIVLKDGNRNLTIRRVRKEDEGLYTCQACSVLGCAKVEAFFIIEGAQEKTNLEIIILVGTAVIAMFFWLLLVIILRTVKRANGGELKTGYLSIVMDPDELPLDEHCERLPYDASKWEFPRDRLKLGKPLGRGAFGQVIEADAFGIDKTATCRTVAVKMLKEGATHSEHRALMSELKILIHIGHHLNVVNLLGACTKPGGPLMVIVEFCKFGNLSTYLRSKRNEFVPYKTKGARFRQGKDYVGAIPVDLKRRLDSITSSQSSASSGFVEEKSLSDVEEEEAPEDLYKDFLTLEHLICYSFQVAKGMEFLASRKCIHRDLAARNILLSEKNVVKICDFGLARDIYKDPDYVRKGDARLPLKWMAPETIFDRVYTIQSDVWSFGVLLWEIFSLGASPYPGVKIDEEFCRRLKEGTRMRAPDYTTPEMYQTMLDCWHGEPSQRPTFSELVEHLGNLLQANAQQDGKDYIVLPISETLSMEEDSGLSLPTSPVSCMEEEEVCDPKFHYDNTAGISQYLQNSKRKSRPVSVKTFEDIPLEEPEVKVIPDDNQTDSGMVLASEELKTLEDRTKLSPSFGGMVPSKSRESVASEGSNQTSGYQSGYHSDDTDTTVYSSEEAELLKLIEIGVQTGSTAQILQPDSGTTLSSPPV
Assay [5] deals with Vascular endothelial growth factor receptor 3 (Homo sapiens, UniProt P35916). The experiment in a line: Inhibition of VEGFR3 (unknown origin). A digest of the protocol:
as §1

A further assay deals with Angiopoietin-1 receptor (Homo sapiens, UniProt Q02763). The experiment in a line: Inhibition of TIE2 (unknown origin). A digest of the protocol:
as §1

The target of assay [6] is Proto-oncogene tyrosine-protein kinase Src (Homo sapiens, UniProt P12931). The experiment in a line: Inhibition of SRC (unknown origin). A digest of the protocol: as §1
Assay [7] concerns the target T3, Serine/threonine-protein kinase PLK4 (Homo sapiens, UniProt O00444).
T3 sequence (O00444 whole entry): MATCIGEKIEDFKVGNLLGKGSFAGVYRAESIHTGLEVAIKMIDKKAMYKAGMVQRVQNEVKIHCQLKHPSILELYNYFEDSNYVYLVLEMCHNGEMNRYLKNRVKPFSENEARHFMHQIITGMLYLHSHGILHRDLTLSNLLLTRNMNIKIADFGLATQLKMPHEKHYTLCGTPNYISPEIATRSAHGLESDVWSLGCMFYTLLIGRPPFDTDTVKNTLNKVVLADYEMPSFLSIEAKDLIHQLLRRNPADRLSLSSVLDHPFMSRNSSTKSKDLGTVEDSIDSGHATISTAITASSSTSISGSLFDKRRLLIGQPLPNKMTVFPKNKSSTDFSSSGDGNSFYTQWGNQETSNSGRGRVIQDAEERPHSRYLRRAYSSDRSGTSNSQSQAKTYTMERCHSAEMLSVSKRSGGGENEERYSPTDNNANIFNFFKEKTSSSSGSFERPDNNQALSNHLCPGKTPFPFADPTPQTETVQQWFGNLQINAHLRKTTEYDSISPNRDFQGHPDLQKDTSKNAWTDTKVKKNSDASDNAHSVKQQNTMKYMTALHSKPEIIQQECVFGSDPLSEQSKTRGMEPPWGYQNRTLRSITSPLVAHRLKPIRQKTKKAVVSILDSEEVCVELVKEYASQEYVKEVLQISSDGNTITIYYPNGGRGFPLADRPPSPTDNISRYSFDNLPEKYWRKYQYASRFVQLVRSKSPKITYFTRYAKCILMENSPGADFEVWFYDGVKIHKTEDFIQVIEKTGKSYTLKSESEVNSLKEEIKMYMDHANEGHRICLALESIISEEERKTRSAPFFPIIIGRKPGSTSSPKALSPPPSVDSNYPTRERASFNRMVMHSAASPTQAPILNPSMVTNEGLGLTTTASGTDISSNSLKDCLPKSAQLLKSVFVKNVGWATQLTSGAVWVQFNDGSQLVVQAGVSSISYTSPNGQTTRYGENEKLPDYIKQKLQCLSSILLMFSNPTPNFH
The experiment in a line: Inhibition of SAK (unknown origin). Put shortly:
as §1

Assay [8] concerns the target Hepatocyte growth factor receptor (Homo sapiens, UniProt P08581). The experiment in a line: Inhibition of MET (unknown origin). Put shortly: as §1
Assay [9] deals with Insulin-like growth factor 1 receptor (Homo sapiens, UniProt P08069). The assay is described as follows: Inhibition of IGF1R (unknown origin). Put shortly:
as §1

Drawing on ChEMBL document CHEMBL2331160, “Trimeric hemibastadin congener from the marine sponge Ianthella basta” (J Nat Prod, 2013), this text covers IC50 for three compounds.

Sequence of Insulin-like growth factor 1 receptor (P08069 31-736 limits assumed): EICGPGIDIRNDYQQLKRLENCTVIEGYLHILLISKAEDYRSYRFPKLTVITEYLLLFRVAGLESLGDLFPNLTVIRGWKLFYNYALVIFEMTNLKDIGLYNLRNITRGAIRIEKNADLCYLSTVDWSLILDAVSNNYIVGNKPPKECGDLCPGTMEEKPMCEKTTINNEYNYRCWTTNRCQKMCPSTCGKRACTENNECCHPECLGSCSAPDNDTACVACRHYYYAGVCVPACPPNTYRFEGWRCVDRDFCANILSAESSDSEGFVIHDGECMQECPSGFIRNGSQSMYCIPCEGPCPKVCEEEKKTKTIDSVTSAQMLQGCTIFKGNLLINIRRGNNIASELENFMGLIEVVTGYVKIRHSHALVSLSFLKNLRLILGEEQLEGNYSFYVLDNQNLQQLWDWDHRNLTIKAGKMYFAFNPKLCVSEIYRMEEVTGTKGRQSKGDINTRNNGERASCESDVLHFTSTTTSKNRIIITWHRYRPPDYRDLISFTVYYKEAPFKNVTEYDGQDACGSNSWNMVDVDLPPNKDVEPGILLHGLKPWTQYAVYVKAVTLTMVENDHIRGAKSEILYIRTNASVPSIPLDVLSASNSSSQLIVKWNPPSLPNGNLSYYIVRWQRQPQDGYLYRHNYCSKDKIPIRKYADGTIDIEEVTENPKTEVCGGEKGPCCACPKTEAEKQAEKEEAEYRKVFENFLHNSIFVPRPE
Sequence of Insulin-like growth factor 1 receptor (P08069 741-1367 limits assumed): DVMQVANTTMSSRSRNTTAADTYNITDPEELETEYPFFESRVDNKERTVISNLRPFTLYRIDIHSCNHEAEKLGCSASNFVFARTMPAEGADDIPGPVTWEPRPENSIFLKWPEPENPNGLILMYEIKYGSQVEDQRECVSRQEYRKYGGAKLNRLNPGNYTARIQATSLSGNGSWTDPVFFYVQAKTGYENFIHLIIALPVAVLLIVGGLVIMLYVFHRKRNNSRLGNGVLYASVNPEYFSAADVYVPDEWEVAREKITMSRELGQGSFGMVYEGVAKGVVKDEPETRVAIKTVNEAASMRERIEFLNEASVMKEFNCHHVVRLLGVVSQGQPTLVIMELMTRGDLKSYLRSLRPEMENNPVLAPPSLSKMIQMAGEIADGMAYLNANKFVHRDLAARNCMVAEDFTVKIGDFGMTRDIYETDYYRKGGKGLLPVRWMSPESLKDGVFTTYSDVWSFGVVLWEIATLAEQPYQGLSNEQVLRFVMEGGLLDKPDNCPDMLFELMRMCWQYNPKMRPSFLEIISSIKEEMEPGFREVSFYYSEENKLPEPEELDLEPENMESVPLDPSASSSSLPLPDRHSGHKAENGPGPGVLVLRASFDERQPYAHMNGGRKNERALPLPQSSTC
Sequence of Angiopoietin-1 receptor (Q02763 whole entry): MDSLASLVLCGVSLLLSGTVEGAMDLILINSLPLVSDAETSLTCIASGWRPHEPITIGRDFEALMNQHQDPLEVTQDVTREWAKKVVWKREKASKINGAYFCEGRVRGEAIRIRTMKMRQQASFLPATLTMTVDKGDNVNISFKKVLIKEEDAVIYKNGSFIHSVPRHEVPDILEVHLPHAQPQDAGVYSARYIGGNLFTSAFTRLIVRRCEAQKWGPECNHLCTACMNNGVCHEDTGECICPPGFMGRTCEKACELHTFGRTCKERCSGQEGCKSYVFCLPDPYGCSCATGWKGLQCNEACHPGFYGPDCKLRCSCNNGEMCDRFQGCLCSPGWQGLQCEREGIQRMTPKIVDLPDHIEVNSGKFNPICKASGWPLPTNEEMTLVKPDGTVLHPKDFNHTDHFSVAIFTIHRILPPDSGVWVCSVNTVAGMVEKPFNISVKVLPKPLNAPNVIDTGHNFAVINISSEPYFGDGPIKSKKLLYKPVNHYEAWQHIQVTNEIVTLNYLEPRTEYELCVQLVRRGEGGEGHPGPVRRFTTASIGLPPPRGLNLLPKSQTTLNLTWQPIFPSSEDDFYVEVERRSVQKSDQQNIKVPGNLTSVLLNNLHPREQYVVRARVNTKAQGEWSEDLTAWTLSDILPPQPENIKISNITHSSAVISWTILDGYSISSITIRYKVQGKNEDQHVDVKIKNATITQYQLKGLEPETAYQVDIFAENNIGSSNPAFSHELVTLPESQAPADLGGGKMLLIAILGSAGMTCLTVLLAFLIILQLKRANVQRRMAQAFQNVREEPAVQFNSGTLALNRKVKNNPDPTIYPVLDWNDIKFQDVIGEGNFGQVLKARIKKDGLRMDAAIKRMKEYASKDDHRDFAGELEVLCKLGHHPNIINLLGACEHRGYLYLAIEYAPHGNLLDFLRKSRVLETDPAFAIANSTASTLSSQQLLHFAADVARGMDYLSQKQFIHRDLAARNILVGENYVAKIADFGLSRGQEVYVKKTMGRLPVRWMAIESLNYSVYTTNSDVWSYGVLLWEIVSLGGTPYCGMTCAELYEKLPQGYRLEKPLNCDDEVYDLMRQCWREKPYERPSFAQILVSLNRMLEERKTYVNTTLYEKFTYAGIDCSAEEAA

Turning to `O=C(NCCc1ccc(O)c(Br)c1)/C(Cc1cc(Br)c(O)c(-c2cc(C/C(=N/O)C(=O)NCCc3ccc(O)c(Br)c3)cc(Br)c2O)c1)=N\O` [BASTADIN 3], the IC50 (as a rule, the concentration at which inhibition is half-maximal) worked out at 2.1 µM against Focal adhesion kinase 1; 2.9 µM against Insulin receptor; 2.4 µM in assay [1]; 2.1 µM in assay [2]; 1.5 µM in assay [3]; 0.5 µM on Aurora kinase B. Moreover, the IC50 at Aurora kinase A came to 0.1 µM; in [4], 1.2 µM; in assay [5], 2.8 µM; at Angiopoietin-1 receptor, 0.8 µM; in assay [6], 1.9 µM; in [7], 4.1 µM. The IC50 is 1.1 µM in assay [8] and 2.3 µM in [9].

As to `O=C1N/C=C/c2ccc(c(Br)c2)Oc2cc(cc(Br)c2O)CCNC(=O)/C(=N/O)Cc2ccc(c(Br)c2)Oc2cc(cc(Br)c2O)C/C1=N\O` [BASTADIN 7], the IC50 at Focal adhesion kinase 1 came to 7.3 µM; on Insulin receptor it was 4.4 µM; in assay [1] it was 2.9 µM; in assay [2], 2.8 µM; in assay [3], 2.6 µM; against Aurora kinase B it was 2.6 µM. For the same compound, the 50% inhibitory concentration (IC50) was found to be 3.9 µM at Aurora kinase A; 1.3 µM in [4]; 3.2 µM in assay [5]; 1.8 µM against Angiopoietin-1 receptor; 2 µM in assay [6]; 1.9 µM in assay [7]. For the same compound, the IC50 in assay [8] came out at 2.8 µM; in [9], 1.7 µM.

For the compound `O=C(NCCc1ccc(O)c(Br)c1)/C(Cc1cc(Br)c(O)c(Oc2ccc(CCNC(=O)/C(Cc3cc(Br)c(O)c(-c4cc(C/C(=N\O)C(=O)NCCc5ccc(O)c(Br)c5)cc(Br)c4O)c3)=N/O)cc2Br)c1)=N/O` [SESQUIBASTADIN 1], the IC50 was 3.5 µM at Focal adhesion kinase 1; 1.4 µM against Insulin receptor; 1.4 µM in assay [1]; 2.1 µM in assay [2]; 1.4 µM in assay [3]; 2.3 µM against Aurora kinase B. Further, the IC50 on Aurora kinase A was determined as 2.6 µM; in assay [4], 0.6 µM; in [5], 1.6 µM; at Angiopoietin-1 receptor, 0.6 µM; in [6], 0.7 µM; in assay [7], 0.7 µM. Further, the IC50 in [8] came out at 0.8 µM; in assay [9], 1 µM.
